According to ChEMBL document CHEMBL5674883, “The Heterochromatin Landscape in Migrating Cells and the Importance of H3K27me3 for Associated Transcriptome Alterations” (Cells, 2018):

Assays:
Type in all cases: cell-based
[1] = target: Histone-lysine N-methyltransferase EZH2 (Mus musculus) (UniProt Q61188); assay: Inhibition of EZH2 in mouse B16-F1 migrating cells assessed as fold change in H3K27me3-independent regulated Adgrg1-mRNA expression at 3 uM measured by […] analysis relative to control cells
How it was run: (§1)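 Confluent B16-F1 cells on fibronectin-coated plates were scratched at multiple sites, washed once with DMEM and left to migrate 3 h in growth medium (37 °C, 7% CO2); unscratched cells served as control. GSK343 (3 µM) was added 3 h before lysis. Poly A mRNA was sequenced (RNA-seq), with 5 replicates for untreated and 3 for treated cells. Differential expression was called by linear model with batch correction, at FDR <0.05 and fold change ≥1.3.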

[2] = target: Histone-lysine N-methyltransferase EZH2 (Mus musculus) (UniProt Q61188); assay: Inhibition of EZH2 in mouse B16-F1 migrating cells assessed as fold change in H3K27me3-independent regulated Skil-mRNA expression at 3 uM measured by […] analysis relative to control cells; how it was run: as §1
[3] = target: Histone-lysine N-methyltransferase EZH2 (Mus musculus) (UniProt Q61188); assay: Inhibition of EZH2 in mouse B16-F1 migrating cells assessed as fold change in H3K27me3-buffered regulated Gatd1-mRNA expression at 3 uM measured by ChIP-seq analysis relative to control cells
How it was run: (§2)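 Confluent B16-F1 cells on fibronectin-coated plates, cultured at 37 °C and 7% CO2, were scratched at multiple sites to induce migration. They were then held 3 h in growth medium containing 3 µM GSK343, with the inhibitor added 3 h before lysis. Unscratched cells served as controls. Poly A mRNA was analysed by RNA-seq (n=3 GSK343, n=5 controls). Linear models removed batch effects, and buffered genes were those altered only under GSK343 (FDR <0.05, fold change >1.3).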

[4] = target: Histone-lysine N-methyltransferase EZH2 (Mus musculus) (UniProt Q61188); assay: Inhibition of EZH2 in mouse B16-F1 migrating cells assessed as fold change in H3K27me3-buffered regulated Foxa1-mRNA expression at 3 uM measured by […] analysis relative to control cells; how it was run: as §2
[5] = target: Histone-lysine N-methyltransferase EZH2 (Mus musculus) (UniProt Q61188); assay: Inhibition of EZH2 in mouse B16-F1 migrating cells assessed as fold change in H3K27me3-buffered regulated Edrf1-mRNA expression at 3 uM measured by ChIP-seq analysis relative to control cells; how it was run: as §2
[6] = target: Histone-lysine N-methyltransferase EZH2 (Mus musculus) (UniProt Q61188); assay: Inhibition of EZH2 in mouse B16-F1 migrating cells assessed as fold change in H3K27me3-buffered regulated Snhg5-mRNA expression at 3 uM measured by […] analysis relative to control cells; how it was run: as §1
[7] = target: Histone-lysine N-methyltransferase EZH2 (Mus musculus) (UniProt Q61188); assay: Inhibition of EZH2 in mouse B16-F1 migrating cells assessed as fold change in H3K27me3-buffered regulated Spag1-mRNA expression at 3 uM measured by […] analysis relative to control cells; how it was run: as §1
[8] = target: Histone-lysine N-methyltransferase EZH2 (Mus musculus) (UniProt Q61188); assay: Inhibition of EZH2 in mouse B16-F1 migrating cells assessed as fold change in H3K27me3-buffered regulated Hunk-mRNA expression at 3 uM measured by […] analysis relative to control cells; how it was run: as §2
[9] = target: Histone-lysine N-methyltransferase EZH2 (Mus musculus) (UniProt Q61188); assay: Inhibition of EZH2 in mouse B16-F1 migrating cells assessed as fold change in H3K27me3-buffered regulated Rhobtb3-mRNA expression at 3 uM measured by […] analysis relative to control cells; how it was run: as §1
[10] = target: Histone-lysine N-methyltransferase EZH2 (Mus musculus) (UniProt Q61188); assay: Inhibition of EZH2 in mouse B16-F1 migrating cells assessed as fold change in H3K27me3-independent regulated Cntnap1-mRNA expression at 3 uM measured by […] analysis relative to control cells; how it was run: as §1
[11] = target: Histone-lysine N-methyltransferase EZH2 (Mus musculus) (UniProt Q61188); assay: Inhibition of EZH2 in mouse B16-F1 migrating cells assessed as fold change in H3K27me3-buffered regulated Tcf7l1-mRNA expression at 3 uM measured by […] analysis relative to control cells; how it was run: as §1
[12] = target: Histone-lysine N-methyltransferase EZH2 (Mus musculus) (UniProt Q61188); assay: Inhibition of EZH2 in mouse B16-F1 migrating cells assessed as fold change in H3K27me3-buffered regulated 4930503L19Rik-mRNA expression at 3 uM measured by […] analysis relative to control cells; how it was run: as §2
[13] = target: T1, RNA polymerase II (Mus musculus) (UniProt P08775+Q8CFI7+P97760+A0A3Q4L2S8+Q80UW8+P61219+P62488+Q923G2+P60898+O08740+Q63871+P62876); assay: Inhibition of RNA polymerase II in mouse B16-F1 migrating cells assessed as fold change in Slc27a3-RNA stability at 0.1 mM measured by […] analysis relative to control cells
[14] = target: T1, RNA polymerase II (Mus musculus); assay: Inhibition of RNA polymerase II in mouse B16-F1 migrating cells assessed as fold change in Calu-RNA stability at 0.1 mM measured by […] analysis relative to control cells
[15] = target: T1, RNA polymerase II (Mus musculus); assay: Inhibition of RNA polymerase II in mouse B16-F1 migrating cells assessed as fold change in Dpy19l4-RNA stability at 0.1 mM measured by ChIP-seq analysis relative to control cells
[16] = target: T1, RNA polymerase II (Mus musculus); assay: Inhibition of RNA polymerase II in mouse B16-F1 migrating cells assessed as fold change in Polr3f-RNA stability at 0.1 mM measured by […] analysis relative to control cells
[17] = target: T1, RNA polymerase II (Mus musculus); assay: Inhibition of RNA polymerase II in mouse B16-F1 migrating cells assessed as fold change in Psip1-RNA stability at 0.1 mM measured by […] analysis relative to control cells
[18] = target: T1, RNA polymerase II (Mus musculus); assay: Inhibition of RNA polymerase II in mouse B16-F1 migrating cells assessed as fold change in Pde12-RNA stability at 0.1 mM measured by […] analysis relative to control cells
[19] = target: T1, RNA polymerase II (Mus musculus); assay: Inhibition of RNA polymerase II in mouse B16-F1 migrating cells assessed as fold change in Mad2l2-RNA stability at 0.1 mM measured by ChIP-seq analysis relative to control cells
[20] = target: T1, RNA polymerase II (Mus musculus); assay: Inhibition of RNA polymerase II in mouse B16-F1 migrating cells assessed as fold change in Alg2-RNA stability at 0.1 mM measured by […] analysis relative to control cells
[21] = target: T1, RNA polymerase II (Mus musculus); assay: Inhibition of RNA polymerase II in mouse B16-F1 migrating cells assessed as fold change in Rps8-RNA stability at 0.1 mM measured by […] analysis relative to control cells
[22] = target: T1, RNA polymerase II (Mus musculus); assay: Inhibition of RNA polymerase II in mouse B16-F1 migrating cells assessed as fold change in Kdelr1-RNA stability at 0.1 mM measured by ChIP-seq analysis relative to control cells
How it was run: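 Mouse B16-F1 melanoma cells grown to confluence on fibronectin in DMEM/10% FCS at 37 °C, 7% CO2. Migration induced by multiple scratches and 3 h incubation; unscratched controls. DRB 0.1 mM added 3 h before lysis. RNA from poly A-selected mRNA was sequenced (RNA-seq, three replicates per DRB group). Fold change computed for DRB-treated migrating vs DRB-treated control cells; cutoffs fold change >1.3, FDR <0.05.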

[23] = target: T1, RNA polymerase II (Mus musculus); assay: Inhibition of RNA polymerase II in mouse B16-F1 migrating cells assessed as fold change in Plekha2-RNA stability at 0.1 mM measured by […] analysis relative to control cells
[24] = target: T1, RNA polymerase II (Mus musculus); assay: Inhibition of RNA polymerase II in mouse B16-F1 migrating cells assessed as fold change in Galk1-RNA stability at 0.1 mM measured by ChIP-seq analysis relative to control cells

Sequence of Histone-lysine N-methyltransferase EZH2 (Mus musculus) (Q61188 whole entry): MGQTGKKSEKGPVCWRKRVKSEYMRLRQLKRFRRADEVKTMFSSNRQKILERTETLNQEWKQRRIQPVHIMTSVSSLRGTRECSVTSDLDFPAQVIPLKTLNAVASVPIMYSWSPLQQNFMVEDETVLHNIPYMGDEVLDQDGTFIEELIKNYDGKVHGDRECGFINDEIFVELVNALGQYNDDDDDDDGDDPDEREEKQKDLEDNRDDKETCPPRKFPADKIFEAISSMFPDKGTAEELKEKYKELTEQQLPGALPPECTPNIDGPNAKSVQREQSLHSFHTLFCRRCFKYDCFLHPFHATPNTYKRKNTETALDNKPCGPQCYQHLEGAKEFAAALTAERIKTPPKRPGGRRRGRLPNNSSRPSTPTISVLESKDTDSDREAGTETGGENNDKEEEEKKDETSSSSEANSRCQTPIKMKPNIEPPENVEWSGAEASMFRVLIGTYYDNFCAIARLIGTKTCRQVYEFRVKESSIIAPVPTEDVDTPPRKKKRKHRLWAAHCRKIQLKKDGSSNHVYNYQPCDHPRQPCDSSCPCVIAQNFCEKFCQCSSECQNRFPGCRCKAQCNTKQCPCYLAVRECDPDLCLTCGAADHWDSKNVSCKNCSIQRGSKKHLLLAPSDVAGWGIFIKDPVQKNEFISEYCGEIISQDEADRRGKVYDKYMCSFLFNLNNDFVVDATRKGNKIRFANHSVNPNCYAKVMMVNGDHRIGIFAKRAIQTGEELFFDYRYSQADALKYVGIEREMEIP

CCCc1cc(C)[nH]c(=O)c1CNC(=O)c1cc(-c2ccnc(N3CCN(C)CC3)c2)cc2c1cnn2C(C)C
log2FC [1]: 0.48 | log2FC [2]: 0.42 | log2FC [3]: -0.43 | log2FC [4]: -0.77 | log2FC [5]: -0.41 | log2FC [6]: -0.89 | log2FC [7]: -0.78 | log2FC [8]: -0.5 | log2FC [9]: -0.62 | log2FC [10]: -0.76 | log2FC [11]: -0.48 | log2FC [12]: -0.64

OC[C@H]1O[C@@H](n2cnc3cc(Cl)c(Cl)cc32)[C@H](O)[C@@H]1O
log2FC [13]: 0.65 | log2FC [14]: -0.47 | log2FC [15]: -0.58 | log2FC [16]: -0.8 | log2FC [17]: -0.83 | log2FC [18]: -0.77 | log2FC [19]: 0.43 | log2FC [20]: 0.52 | log2FC [21]: 0.41 | log2FC [22]: 0.4 | log2FC [23]: 0.71 | log2FC [24]: 0.67
